From ChEMBL document CHEMBL1143066, “Characterization and optimization of selective, nonpeptidic inhibitors of cathepsin S with an unprecedented binding mode” (J Med Chem, 2007)

Experiments:
[1] = target: Cathepsin B (Homo sapiens, UniProt P07858); experiment: Inhibition of cathepsin B
Summary of the method: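 Cathepsin B (2 nM) in pH 6.1 phosphate/NaCl/DTT/EDTA/Tween-20 buffer, preincubated with inhibitor (in DMSO) for 5 min at 37 °C. Cbz-Phe-Arg-AMC 2.5 µM then added and AMC followed for 5 min (ex 355/em 450 nm). Five inhibitor levels spanning 10–90% inhibition, in duplicate. IC50 from V_i/V_o plots, converted as K_i = IC50 − E_t/2.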

[2] = target: T1, Cathepsin K (Homo sapiens, UniProt P43235); experiment: Inhibition of cathepsin K
T1 sequence (P43235 whole entry): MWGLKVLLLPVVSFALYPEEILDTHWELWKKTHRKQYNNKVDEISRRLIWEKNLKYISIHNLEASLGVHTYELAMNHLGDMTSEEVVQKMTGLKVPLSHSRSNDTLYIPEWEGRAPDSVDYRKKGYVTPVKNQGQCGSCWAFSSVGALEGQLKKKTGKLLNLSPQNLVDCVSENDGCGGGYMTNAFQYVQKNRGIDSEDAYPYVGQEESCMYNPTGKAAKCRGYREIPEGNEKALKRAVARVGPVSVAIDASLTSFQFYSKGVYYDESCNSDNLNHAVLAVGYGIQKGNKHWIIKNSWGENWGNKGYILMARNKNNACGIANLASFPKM
Summary of the method: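 Cathepsin K at 10 nM, preincubated 5 min at 37 °C with DMSO-delivered inhibitor in pH 6.1 sodium phosphate buffer with NaCl, DTT, EDTA, Tween-20. Then 2.5 µM Cbz-Phe-Arg-AMC; AMC release monitored for 5 min (ex 355/em 450 nm). Duplicates at five inhibitor concentrations giving 10–90% inhibition. K_i = IC50 − E_t/2, with IC50 from V_i/V_o versus concentration.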

[3] = target: Cathepsin S (Homo sapiens, UniProt P25774); experiment: Inhibition of cathepsin S
Cathepsin S, sequence (P25774 whole entry): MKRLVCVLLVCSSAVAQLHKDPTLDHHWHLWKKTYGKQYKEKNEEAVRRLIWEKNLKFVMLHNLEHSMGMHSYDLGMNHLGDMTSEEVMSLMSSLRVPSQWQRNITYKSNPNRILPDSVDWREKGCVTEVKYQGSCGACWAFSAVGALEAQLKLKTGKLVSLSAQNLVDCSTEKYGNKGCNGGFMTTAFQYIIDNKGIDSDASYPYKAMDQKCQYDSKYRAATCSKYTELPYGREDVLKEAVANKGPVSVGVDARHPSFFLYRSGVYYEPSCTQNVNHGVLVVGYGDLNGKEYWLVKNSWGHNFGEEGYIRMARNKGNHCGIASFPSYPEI
Summary of the method: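 Cathepsin S 0.7 nM with inhibitor (added in DMSO), 5 min at 37 °C in pH 6.1 phosphate buffer containing NaCl, DTT, EDTA and Tween-20. IC50 from V_i/V_o plot, converted to K_i via IC50 − E_t/2.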

[4] = target: Procathepsin L (Homo sapiens, UniProt P07711); experiment: Inhibition of cathepsin L
Procathepsin L, sequence (P07711 whole entry): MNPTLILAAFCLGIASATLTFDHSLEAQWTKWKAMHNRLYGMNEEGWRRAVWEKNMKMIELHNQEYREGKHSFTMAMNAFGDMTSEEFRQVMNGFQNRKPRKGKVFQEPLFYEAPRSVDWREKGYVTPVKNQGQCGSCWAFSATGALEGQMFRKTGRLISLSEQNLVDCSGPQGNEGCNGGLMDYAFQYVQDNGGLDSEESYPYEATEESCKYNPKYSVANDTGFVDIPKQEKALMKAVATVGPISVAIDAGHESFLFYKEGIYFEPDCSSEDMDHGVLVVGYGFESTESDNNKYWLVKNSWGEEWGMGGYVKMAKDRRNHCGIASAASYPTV

Ki [1] [µM] | Ki [2] [µM] | Ki [3] [µM] | Ki [4] [µM] | Structure (SMILES)
> 15 | 1.51 |  |  | O=CCOc1ccccc1-c1ccc(F)c(F)c1F
> 15 | 1.28 | 0.0487 |  | CCCc1ccc(-c2ccccc2OCC=O)c(F)c1F
> 15 | 1.24 | 0.0096 | > 15 | CC(C)Cc1ccc(-c2ccccc2OCC=O)c(F)c1F
